This is a sample that favours compounds with a hit; in the whole collection about 2.5% have one here.
ABHD5-PLIN5 inh: blocks binding of human ABHD5 to perilipin-5; Q00G26+Q8WTS1; Split G. princeps luciferase complementation, luminescence, 4 h; inhibition, % at 4 µM; 0.78% of 360,000 active;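 active = inhibition above the mean inhibition across every tested compound plus 3 SD, cut at about 22% in these data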
SENP1 inh: inhibitors of human SENP1 SUMO protease catalytic domain | Q9P0U3 | AID 624204 | recombinant SENP1 catalytic domain, CyPet-SUMO1-YPet FRET cleavage | inhibition, % at 10 µM | 0.21% of 360,000 active;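 active = inhibition at least 30% at 10 µM, raw YFP signal under a set limit, fluorescence ratio 0.5 to 1.5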
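Compound: 10 µM single point, 0.5% DMSO; Test system: hSENP1 catalytic domain, recombinant; Timing: 50 min reaction at room temperature; Technique: FRET, CFP and YFP emission; Control set: no-enzyme wells low, DMSO-plus-enzyme wells high control.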
NadD block: blocks S. aureus nicotinate mononucleotide adenylyltransferase. purified NadD enzyme, colorimetric absorbance read-out. inhibition, % at 20 µM. 0.78% of 360,000 active; in the data active = inhibition above about 26%
B2AR ag: agonists of human beta-2 adrenergic receptor inducing internalization; P07550; Am2.2-beta2AR cells, FAP receptor internalization, flow cytometry; response, % (test concentration not listed); 0.43% of 340,000 active;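 active = response above a set limit, near 3 SD of response in nonfluorescent compounds, cut at about 42% in these data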
Target sequence (P07550 whole entry, looked up): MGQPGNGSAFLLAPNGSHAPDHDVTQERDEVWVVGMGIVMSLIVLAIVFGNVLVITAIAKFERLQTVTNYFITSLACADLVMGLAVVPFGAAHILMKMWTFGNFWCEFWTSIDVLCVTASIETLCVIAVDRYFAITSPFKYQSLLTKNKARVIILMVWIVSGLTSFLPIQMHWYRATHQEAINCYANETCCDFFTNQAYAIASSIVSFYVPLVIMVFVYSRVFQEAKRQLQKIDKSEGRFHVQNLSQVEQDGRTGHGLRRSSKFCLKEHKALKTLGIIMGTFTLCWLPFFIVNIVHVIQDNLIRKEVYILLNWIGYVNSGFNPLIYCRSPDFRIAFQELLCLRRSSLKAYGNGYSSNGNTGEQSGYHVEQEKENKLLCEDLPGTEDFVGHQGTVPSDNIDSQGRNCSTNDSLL
GRK2 inh: inhibitors of human GRK2 displacing RNA aptamer; P25098; bead flow cytometry, FAM-aptamer displacement from GRK2; inhibition of aptamer binding, % at 10 µM; 0.59% of 330,000 active;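 active = inhibition of aptamer binding above 40%, roughly 3 SD of noise, on plates passing a quality check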;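 also: median bead fluorescence of bound FAM aptamer so fluorescent compounds give negative values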
NadD inh conf: confirmation of Staphylococcus aureus NadD inhibitors; 13% of 2,000 active; purified S. aureus NadD, colorimetric enzyme assay; AID 624309; inhibition, % at 20 µM; shares compounds with NadD block; in the data active = inhibition mostly above about 42%, no sharp cut-off; inactive = mostly below about 42%
Numbers stand for hits; - = inactive; . = not tested or not shown.

SMILES	ABHD5-PLIN5 inh	SENP1 inh	NadD block	B2AR ag	GRK2 inh	NadD inh conf
Cc1ccc(-n2nc3c(c2NC(=O)c2ccc(Br)o2)CSC3)c(C)c1	-	-	85	-	-	62
C=C1CN(Cc2ccccc2)S(=O)(=O)c2ccccc21	-	-	42	-	-	-
Clc1cccc(Cc2c(-c3ccco3)nc3ccc(Br)cn23)c1	49	-	41	.	.	-
Cc1cc2cc(CNC(=S)Nc3ccc(OC(F)(F)F)cc3)ccc2[nH]1	-	-	32	-	-	-
COC(=O)COc1ccc(S(=O)(=O)N2CCCCCC2)cc1C	-	-	-	-	-	.
CCOc1ccccc1C(c1c(O)nc(SC)[nH]c1=O)c1c(O)nc(SC)[nH]c1=O	-	-	-	-	-	.
COc1ccc(-c2ccc3c(c2)S(=O)(=O)c2cccc(C(=O)N4CCN(c5ccccn5)CC4)c2C3=O)cc1OC	-	-	-	.	.	.
Cc1ccc(SCC2=NN(c3nc(C)cc(C)n3)C(=O)C2)cc1	-	-	-	-	-	.
COc1cc(NS(=O)(=O)c2ccc(NC(=S)NC(=O)c3sc4ccccc4c3Cl)cc2)nc(OC)n1	-	-	-	-	-	.
COc1ccccc1CC(=O)N1CCC(CCC(=O)NC2CC2)CC1	-	-	-	-	-	.
COc1cccc(C(=O)Nc2nnc(S(=O)(=O)N(C)Cc3ccc(F)cc3)s2)c1	-	-	30	-	-	-
O=C1NC(=O)/C(=C/c2ccc(-c3cccc([N+](=O)[O-])c3)o2)S1	-	-	45	-	-	-
O=C(Cn1c(=O)cnc2ccccc21)NNC(=O)c1ccccc1Cl	-	-	-	-	-	.
CC(=O)c1cc2c(cc1NC(=O)C1CC=CCC1C(=O)O)OCO2 (stereo not drawn)	-	-	-	-	-	.
COCc1ccc(C(=O)NC2CC(C)(C)Cc3c2cnn3-c2ccc(OC)cc2)o1 (stereo not drawn)	-	-	-	-	-	.
COC(=O)C1CCN(C(=O)c2cc(-c3ccco3)nc3ccccc23)CC1	-	-	32	-	76	56
CCCn1c(=O)c(C(=O)NNS(=O)(=O)c2ccc(Cl)cc2)c(O)c2ccccc21	-	-	30	-	-	-
COCCCN(C(=O)Cc1csc(-c2cccc(Cl)c2)n1)c1c(N)n(Cc2ccccc2)c(=O)[nH]c1=O	-	-	-	-	-	.
COc1ccc(C(=O)O)cc1S(=O)(=O)N1CCN(Cc2ccc3c(c2)OCO3)CC1	-	-	-	-	-	.
Cc1cc(/C=C2/C(=O)N(C)C(=S)N2C)ccc1N1CCCC1	-	-	-	-	-	.
Cn1c(=N)n(CC(=O)c2ccc(F)cc2)c2ccccc21	-	-	-	-	-	.
CC(NC=O)c1nc2ccccc2n1CCc1ccccc1 (stereo not drawn)	-	-	-	-	-	.
CCN(CC)C(=O)c1c(C)[nH]c(=S)c(C#N)c1-c1ccco1	-	-	-	-	-	.
COCCCN1C(=O)c2ccc(C(=O)OCC(=O)N(CCC#N)c3cc(C)cc(C)c3)cc2C1=O	-	-	-	-	-	.
O=C(O)c1cccc(-c2csc(C(O)c3ccccc3)n2)c1 (stereo not drawn)	-	-	-	.	.	.
SMILES	ABHD5-PLIN5 inh	SENP1 inh	NadD block	B2AR ag	GRK2 inh	NadD inh conf
CCOc1cc(/C=N\NC(=O)Cn2nc([N+](=O)[O-])cc2C)ccc1OCc1cccc2ccccc12	-	-	38	-	-	-
C#CCN(C[C@H]1[C@H](OC(=O)NCC2CCCCC2)[C@H](OC(=O)NCC2CCCCC2)C[C@H]2C(=O)N(c3ccccc3)C(=O)[C@@H]12)S(=O)(=O)c1ccc(C)cc1	-	-	37	.	.	-
Cc1cc(-c2cc(C(=O)O)c3ccccc3n2)c(C)s1	-	-	58	-	-	-
CC1CC(C)CN(C(=O)CNC(=O)c2ccc3ccccc3c2)C1 (stereo not drawn)	-	-	-	-	-	.
Cc1ccccc1OCCNc1cc(N2CCCCC2)ccc1[N+](=O)[O-]	-	-	-	-	-	.
Cn1c(=O)c2cc(NC(=S)NC3CC3)ccc2n1C/C=C/c1ccccc1	-	-	-	.	.	.
O=c1c(/C=N/Nc2ccccc2)c(Sc2nnnn2-c2ccccc2)nc2ccccn12	-	-	31	-	.	-
COc1ccc(/C=C(\NC(=O)c2ccc(Cl)cc2)C(=O)NCC2CCCO2)cc1OC (stereo not drawn)	-	-	-	-	-	.
COC(=O)c1ccc(NC(=O)COc2ccc(C3C(C#N)=C(N)Oc4c3ccc3ccccc43)cc2OC)cc1 (stereo not drawn)	-	-	51	-	-	-
NC(=O)C1CCN(C(=O)COc2ccc(S(=O)(=O)NC3CCCC3)cc2)CC1	-	-	-	-	-	.
O=C1NC[C@H](Cc2ccccc2)N(C[C@@H]2CCCN2C[C@H](Cc2ccc(O)cc2)N2C[C@H](Cc3ccccc3)N(CCc3ccccc3)C(=O)C2=O)C1=O	-	-	30	.	.	-
COc1ccc(C2=NN(C(=O)CSc3nc(=O)n4cccc(C)c4n3)C(c3ccc(C)cc3)C2)cc1 (stereo not drawn)	-	-	36	-	-	-
COc1ccc(C)cc1Nc1n[n+](-c2ccccc2)c(-c2ccc(SC)cc2)s1	-	-	-	-	-	.
CC(C)Cc1nnc(NC(=O)CCC(=O)NC2CCCC2)s1	-	-	-	-	-	.
CC(=O)c1cccc(CN2CCCC(C(=O)Nc3ccc(-c4ccco4)cc3)C2)c1 (stereo not drawn)	30	-	32	-	-	-
NC(N)=NS(=O)(=O)c1ccc(NC(=S)NC(=O)c2sc3ccccc3c2Cl)cc1	-	-	43	-	-	-
Cc1ccc(Cl)cc1N1CCN(S(=O)(=O)c2ccc3[nH]c(=O)c(=O)[nH]c3c2)CC1	-	-	37	-	-	49
CCOc1ccc(C(=O)Nc2nnc(NC(=S)Nc3ccccc3)s2)cc1	-	-	35	103	-	-
CCCC(C)NC(=O)C1c2ccccc2Oc2ccccc21 (stereo not drawn)	-	-	-	-	-	.
COc1cc2c(cc1OC)C1(Nc3c-2c(Cc2ccccc2)nn3-c2ccccc2)C(=O)Nc2ccccc21 (stereo not drawn)	-	-	45	-	-	-
Oc1ccc(C[C@H]2CNC(=S)N2C[C@H]2CCCN2C[C@H](Cc2ccccc2)N2C[C@H](Cc3ccccc3)N(CC3CCCCC3)C2=S)cc1	-	-	39	.	.	-
